Laboratory results reported in ChEMBL document CHEMBL1128519, “Semisynthetic chemical modification of the antifungal lipopeptide echinocandin B (ECB): structure-activity studies of the lipophilic and geometric parameters of polyarylated acyl analogs of ECB” (J Med Chem, 1995).
Values after ≈ are worked out from the molar mass of the structure shown. Numbered stars: 1 amine (or outer) side, 2 acyl side, 3 side chain; on linkers, the order of the positions; unused ones are H or OH. Bridge positions count the residues as written; N and C are the ends. Square brackets hold non-standard residues; d marks the D form. Peptide text beside a SMILES is read from it. * marks the point of attachment. Orn(4R-OH,5R-OH) = O=C([C@H](C[C@@H](O)[C@@H](O)N[*:3])N[*:1])[*:2]; hTyr(3S-OH,4S-OH) = N[C@H](C(=O)O)[C@H](O)[C@@H](O)c1ccc(O)cc1; Pro(3S-OH,4S-Me) = C[C@H]1CN[C@H](C(=O)O)[C@H]1O; X25 = CCCCCCCCCCCCC(Oc1ccc(-c2ccccc2)cc1)C(=O)*; X18 = O=C(c1ccc(C#Cc2ccc(-c3ccccc3)cc2)cc1)*; X11 = CCC(CC)COc1ccc(-c2ccc(C(=O)*)cc2)cc1; X13 = O=C(CCCCCCCCCCOc1ccc(-c2ccccc2)cc1)*; X22 = O=C(c1ccc(-c2ccc(OCC3CCCC3)cc2)cc1)*; X24 = CCCCC(Oc1ccc(-c2ccccc2)cc1)C(=O)*; X10 = CCCCc1ccc(COc2ccc(C(=O)*)cc2)cc1; X26 = CCCCOc1ccc(Cc2ccc(C(=O)*)cc2)cc1; X28 = CCCCOc1ccc(Oc2ccc(C(=O)*)cc2)cc1; X23 = O=C(CCCCCOc1ccc(-c2ccccc2)cc1)*; X27 = CCCCCCCCCCOc1cc2ccccc2cc1C(=O)*; X12 = CCCCCCCCCCOCCOc1ccc(C(=O)*)cc1; X15 = CCCCCCOc1ccc2cc(C(=O)*)ccc2c1; X19 = CCCCCCCCOCCOc1ccc(C(=O)*)cc1; X30 = CCCCCCOc1cc2ccccc2cc1C(=O)*; Hyp = O=C(O)[C@@H]1C[C@@H](O)CN1; X29 = CCCCCOCCOc1ccc(C(=O)*)cc1

Tests used:
[1] = tested on: Candida albicans; test: In vivo antifungal activity administered intraperitoneally against Candida albicans infections in mice.; assay type: functional; conditions: ip
How it was run: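 Male ICR mice (18-20 g), X-irradiated with 400 r 24 h before iv tail-vein infection with 2 × 10^6 C. albicans A26 cells in saline. Compounds suspended in β-cyclodextrin, given parenterally at 0, 4, 24 and 48 h post-infection. 10 mice per dose, top dose 10 mg/kg with 2-fold dilutions down to 0.039 mg/kg. 7-day survival; ED50 by Reed-Muench.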

[2] = biological target: Beta-1,3-glucan synthase (Candida albicans) (UniProt O13428); test: In vitro inhibition of glucan synthase obtained from Candida albicans at a concentration of 10 ug/mL.
Sequence of Beta-1,3-glucan synthase (Candida albicans) (O13428 as listed by the source): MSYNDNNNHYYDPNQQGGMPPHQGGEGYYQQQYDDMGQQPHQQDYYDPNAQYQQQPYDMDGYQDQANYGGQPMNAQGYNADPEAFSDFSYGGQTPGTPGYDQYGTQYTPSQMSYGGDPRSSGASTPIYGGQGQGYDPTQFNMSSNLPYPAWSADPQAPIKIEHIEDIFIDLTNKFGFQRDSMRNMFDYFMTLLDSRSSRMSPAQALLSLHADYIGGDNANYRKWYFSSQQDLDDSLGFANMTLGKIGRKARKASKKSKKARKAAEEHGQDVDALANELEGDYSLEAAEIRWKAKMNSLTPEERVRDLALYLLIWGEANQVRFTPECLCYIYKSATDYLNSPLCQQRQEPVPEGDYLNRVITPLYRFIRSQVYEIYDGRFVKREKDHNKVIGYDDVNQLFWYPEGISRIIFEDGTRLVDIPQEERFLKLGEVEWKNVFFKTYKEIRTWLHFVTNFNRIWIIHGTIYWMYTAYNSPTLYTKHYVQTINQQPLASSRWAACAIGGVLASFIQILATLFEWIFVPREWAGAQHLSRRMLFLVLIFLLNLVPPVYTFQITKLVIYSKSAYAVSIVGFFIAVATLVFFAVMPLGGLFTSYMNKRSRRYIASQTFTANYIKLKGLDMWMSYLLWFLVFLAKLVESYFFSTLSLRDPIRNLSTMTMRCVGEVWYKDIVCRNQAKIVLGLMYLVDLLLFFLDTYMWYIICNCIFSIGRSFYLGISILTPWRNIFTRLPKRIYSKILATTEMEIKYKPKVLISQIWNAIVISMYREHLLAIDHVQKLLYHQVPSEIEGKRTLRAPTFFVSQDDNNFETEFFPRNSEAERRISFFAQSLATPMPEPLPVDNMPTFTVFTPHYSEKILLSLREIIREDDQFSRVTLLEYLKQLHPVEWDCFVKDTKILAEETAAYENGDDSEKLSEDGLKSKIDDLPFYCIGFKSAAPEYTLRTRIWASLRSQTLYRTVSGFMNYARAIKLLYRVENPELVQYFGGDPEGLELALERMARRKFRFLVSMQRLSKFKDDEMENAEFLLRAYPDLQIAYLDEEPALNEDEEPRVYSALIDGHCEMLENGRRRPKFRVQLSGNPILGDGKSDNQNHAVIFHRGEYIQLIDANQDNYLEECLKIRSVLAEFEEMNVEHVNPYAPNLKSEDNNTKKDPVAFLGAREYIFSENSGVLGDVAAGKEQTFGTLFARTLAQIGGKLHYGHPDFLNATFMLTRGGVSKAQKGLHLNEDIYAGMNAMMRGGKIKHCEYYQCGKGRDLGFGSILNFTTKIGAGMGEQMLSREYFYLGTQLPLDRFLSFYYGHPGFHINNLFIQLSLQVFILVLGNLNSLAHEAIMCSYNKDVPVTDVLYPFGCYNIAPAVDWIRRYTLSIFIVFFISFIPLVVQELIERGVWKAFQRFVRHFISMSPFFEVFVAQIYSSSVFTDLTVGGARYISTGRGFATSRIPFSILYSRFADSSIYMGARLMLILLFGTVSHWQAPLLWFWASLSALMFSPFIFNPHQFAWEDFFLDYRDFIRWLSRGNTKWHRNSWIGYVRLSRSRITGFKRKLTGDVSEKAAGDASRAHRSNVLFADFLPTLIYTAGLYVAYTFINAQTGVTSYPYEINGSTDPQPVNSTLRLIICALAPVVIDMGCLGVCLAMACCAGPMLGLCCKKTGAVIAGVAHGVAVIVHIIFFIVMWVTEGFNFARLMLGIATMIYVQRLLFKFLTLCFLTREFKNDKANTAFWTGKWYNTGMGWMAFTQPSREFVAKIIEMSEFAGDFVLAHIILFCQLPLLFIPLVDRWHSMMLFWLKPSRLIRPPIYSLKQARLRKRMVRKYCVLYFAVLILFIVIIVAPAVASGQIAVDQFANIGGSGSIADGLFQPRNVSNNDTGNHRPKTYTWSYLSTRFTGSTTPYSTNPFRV
How it was run: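 Purified, solubilized β-(1,3)-D-glucan synthase prepared from C. albicans. Percent inhibition measured at 10 µg/mL compound, single determination.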

[3] = tested on: Candida albicans; test: Antifungal activity against Candida albicans; assay type: functional
How it was run: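 Broth microdilution, C. albicans A26 (ATCC 62342) grown on Sabouraud dextrose agar at 35 °C; inoculum 1 × 10^5 conidia/mL in antibiotic 3 broth. Compounds dissolved at 1.0 mg/mL in methanol, 2-fold serial dilutions from 80 µg/mL, duplicate. Read after 48 h at 35 °C. MIC = lowest concentration completely inhibiting visible growth.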

Structure (SMILES) | ED50 [1] [mg/kg] | inhibition [2] [%] | MIC [3] [µg/mL]
CCCCc1ccc(COc2ccc(C(=O)N[C@H]3C[C@@H](O)[C@@H](O)NC(=O)[C@@H]4[C@@H](O)[C@@H](C)CN4C(=O)[C@H]([C@@H](C)O)NC(=O)[C@H]([C@H](O)[C@@H](O)c4ccc(O)cc4)NC(=O)[C@@H]4C[C@@H](O)CN4C(=O)[C@H]([C@@H](C)O)NC3=O)cc2)cc1 (X10-[Orn(4R-OH,5R-OH)]T[Hyp][hTyr(3S-OH,4S-OH)]T[Pro(3S-OH,4S-Me)]; lactam 1-C) | 6.7 | 68.9 | 0.156 (≈ 0.147 µM)
CCC(CC)COc1ccc(-c2ccc(C(=O)N[C@H]3C[C@@H](O)[C@@H](O)NC(=O)[C@@H]4[C@@H](O)[C@@H](C)CN4C(=O)[C@H]([C@@H](C)O)NC(=O)[C@H]([C@H](O)[C@@H](O)c4ccc(O)cc4)NC(=O)[C@@H]4C[C@@H](O)CN4C(=O)[C@H]([C@@H](C)O)NC3=O)cc2)cc1 (X11-[Orn(4R-OH,5R-OH)]T[Hyp][hTyr(3S-OH,4S-OH)]T[Pro(3S-OH,4S-Me)]; lactam 1-C) | 4.6 | – | 0.039 (≈ 0.0362 µM)
CCCCCCCCCCOCCOc1ccc(C(=O)N[C@H]2C[C@@H](O)[C@@H](O)NC(=O)[C@@H]3[C@@H](O)[C@@H](C)CN3C(=O)[C@H]([C@@H](C)O)NC(=O)[C@H]([C@H](O)[C@@H](O)c3ccc(O)cc3)NC(=O)[C@@H]3C[C@@H](O)CN3C(=O)[C@H]([C@@H](C)O)NC2=O)cc1 (X12-[Orn(4R-OH,5R-OH)]T[Hyp][hTyr(3S-OH,4S-OH)]T[Pro(3S-OH,4S-Me)]; lactam 1-C) | 9.5 | 71.4 | 0.625 (≈ 0.567 µM)
C[C@@H](O)[C@@H]1NC(=O)[C@H]([C@H](O)[C@@H](O)c2ccc(O)cc2)NC(=O)[C@@H]2C[C@@H](O)CN2C(=O)[C@H]([C@@H](C)O)NC(=O)[C@@H](NC(=O)CCCCCCCCCCOc2ccc(-c3ccccc3)cc2)C[C@@H](O)[C@@H](O)NC(=O)[C@@H]2[C@@H](O)[C@@H](C)CN2C1=O (X13-[Orn(4R-OH,5R-OH)]T[Hyp][hTyr(3S-OH,4S-OH)]T[Pro(3S-OH,4S-Me)]; lactam 1-C) | 7.4 | 80.2 | 0.02 (≈ 0.0176 µM)
CCCCCCOc1ccc2cc(C(=O)N[C@H]3C[C@@H](O)[C@@H](O)NC(=O)[C@@H]4[C@@H](O)[C@@H](C)CN4C(=O)[C@H]([C@@H](C)O)NC(=O)[C@H]([C@H](O)[C@@H](O)c4ccc(O)cc4)NC(=O)[C@@H]4C[C@@H](O)CN4C(=O)[C@H]([C@@H](C)O)NC3=O)ccc2c1 (X15-[Orn(4R-OH,5R-OH)]T[Hyp][hTyr(3S-OH,4S-OH)]T[Pro(3S-OH,4S-Me)]; lactam 1-C) | 2.8 | 77.7 | 0.039 (≈ 0.0371 µM)
C[C@@H](O)[C@@H]1NC(=O)[C@H]([C@H](O)[C@@H](O)c2ccc(O)cc2)NC(=O)[C@@H]2C[C@@H](O)CN2C(=O)[C@H]([C@@H](C)O)NC(=O)[C@@H](NC(=O)c2ccc(C#Cc3ccc(-c4ccccc4)cc3)cc2)C[C@@H](O)[C@@H](O)NC(=O)[C@@H]2[C@@H](O)[C@@H](C)CN2C1=O (X18-[Orn(4R-OH,5R-OH)]T[Hyp][hTyr(3S-OH,4S-OH)]T[Pro(3S-OH,4S-Me)]; lactam 1-C) | 1.7 | 78.2 | 0.078 (≈ 0.0723 µM)
CCCCCCCCOCCOc1ccc(C(=O)N[C@H]2C[C@@H](O)[C@@H](O)NC(=O)[C@@H]3[C@@H](O)[C@@H](C)CN3C(=O)[C@H]([C@@H](C)O)NC(=O)[C@H]([C@H](O)[C@@H](O)c3ccc(O)cc3)NC(=O)[C@@H]3C[C@@H](O)CN3C(=O)[C@H]([C@@H](C)O)NC2=O)cc1 (X19-[Orn(4R-OH,5R-OH)]T[Hyp][hTyr(3S-OH,4S-OH)]T[Pro(3S-OH,4S-Me)]; lactam 1-C) | 4.4 | 54.8 | 2.5 (≈ 2.33 µM)
C[C@@H](O)[C@@H]1NC(=O)[C@H]([C@H](O)[C@@H](O)c2ccc(O)cc2)NC(=O)[C@@H]2C[C@@H](O)CN2C(=O)[C@H]([C@@H](C)O)NC(=O)[C@@H](NC(=O)c2ccc(-c3ccc(OCC4CCCC4)cc3)cc2)C[C@@H](O)[C@@H](O)NC(=O)[C@@H]2[C@@H](O)[C@@H](C)CN2C1=O (X22-[Orn(4R-OH,5R-OH)]T[Hyp][hTyr(3S-OH,4S-OH)]T[Pro(3S-OH,4S-Me)]; lactam 1-C) | 1.2 | – | 0.039 (≈ 0.0362 µM)
C[C@@H](O)[C@@H]1NC(=O)[C@H]([C@H](O)[C@@H](O)c2ccc(O)cc2)NC(=O)[C@@H]2C[C@@H](O)CN2C(=O)[C@H]([C@@H](C)O)NC(=O)[C@@H](NC(=O)CCCCCOc2ccc(-c3ccccc3)cc2)C[C@@H](O)[C@@H](O)NC(=O)[C@@H]2[C@@H](O)[C@@H](C)CN2C1=O (X23-[Orn(4R-OH,5R-OH)]T[Hyp][hTyr(3S-OH,4S-OH)]T[Pro(3S-OH,4S-Me)]; lactam 1-C) | – | 69.1 | 1.25 (≈ 1.17 µM)
CCCCC(Oc1ccc(-c2ccccc2)cc1)C(=O)N[C@H]1C[C@@H](O)[C@@H](O)NC(=O)[C@@H]2[C@@H](O)[C@@H](C)CN2C(=O)[C@H]([C@@H](C)O)NC(=O)[C@H]([C@H](O)[C@@H](O)c2ccc(O)cc2)NC(=O)[C@@H]2C[C@@H](O)CN2C(=O)[C@H]([C@@H](C)O)NC1=O (stereo partly drawn) (X24-[Orn(4R-OH,5R-OH)]T[Hyp][hTyr(3S-OH,4S-OH)]T[Pro(3S-OH,4S-Me)]; lactam 1-C) | – | 55.1 | 80 (≈ 75.2 µM)
CCCCCCCCCCCCC(Oc1ccc(-c2ccccc2)cc1)C(=O)N[C@H]1C[C@@H](O)[C@@H](O)NC(=O)[C@@H]2[C@@H](O)[C@@H](C)CN2C(=O)[C@H]([C@@H](C)O)NC(=O)[C@H]([C@H](O)[C@@H](O)c2ccc(O)cc2)NC(=O)[C@@H]2C[C@@H](O)CN2C(=O)[C@H]([C@@H](C)O)NC1=O (stereo partly drawn) (X25-[Orn(4R-OH,5R-OH)]T[Hyp][hTyr(3S-OH,4S-OH)]T[Pro(3S-OH,4S-Me)]; lactam 1-C) | – | 83 | 0.312 (≈ 0.265 µM)
CCCCOc1ccc(Cc2ccc(C(=O)N[C@H]3C[C@@H](O)[C@@H](O)NC(=O)[C@@H]4[C@@H](O)[C@@H](C)CN4C(=O)[C@H]([C@@H](C)O)NC(=O)[C@H]([C@H](O)[C@@H](O)c4ccc(O)cc4)NC(=O)[C@@H]4C[C@@H](O)CN4C(=O)[C@H]([C@@H](C)O)NC3=O)cc2)cc1 (X26-[Orn(4R-OH,5R-OH)]T[Hyp][hTyr(3S-OH,4S-OH)]T[Pro(3S-OH,4S-Me)]; lactam 1-C) | – | 43.4 | > 20
CCCCCCCCCCOc1cc2ccccc2cc1C(=O)N[C@H]1C[C@@H](O)[C@@H](O)NC(=O)[C@@H]2[C@@H](O)[C@@H](C)CN2C(=O)[C@H]([C@@H](C)O)NC(=O)[C@H]([C@H](O)[C@@H](O)c2ccc(O)cc2)NC(=O)[C@@H]2C[C@@H](O)CN2C(=O)[C@H]([C@@H](C)O)NC1=O (X27-[Orn(4R-OH,5R-OH)]T[Hyp][hTyr(3S-OH,4S-OH)]T[Pro(3S-OH,4S-Me)]; lactam 1-C) | – | 40.6 | 20 (≈ 18 µM)
CCCCOc1ccc(Oc2ccc(C(=O)N[C@H]3C[C@@H](O)[C@@H](O)NC(=O)[C@@H]4[C@@H](O)[C@@H](C)CN4C(=O)[C@H]([C@@H](C)O)NC(=O)[C@H]([C@H](O)[C@@H](O)c4ccc(O)cc4)NC(=O)[C@@H]4C[C@@H](O)CN4C(=O)[C@H]([C@@H](C)O)NC3=O)cc2)cc1 (X28-[Orn(4R-OH,5R-OH)]T[Hyp][hTyr(3S-OH,4S-OH)]T[Pro(3S-OH,4S-Me)]; lactam 1-C) | – | 66.7 | > 20
CCCCCOCCOc1ccc(C(=O)N[C@H]2C[C@@H](O)[C@@H](O)NC(=O)[C@@H]3[C@@H](O)[C@@H](C)CN3C(=O)[C@H]([C@@H](C)O)NC(=O)[C@H]([C@H](O)[C@@H](O)c3ccc(O)cc3)NC(=O)[C@@H]3C[C@@H](O)CN3C(=O)[C@H]([C@@H](C)O)NC2=O)cc1 (X29-[Orn(4R-OH,5R-OH)]T[Hyp][hTyr(3S-OH,4S-OH)]T[Pro(3S-OH,4S-Me)]; lactam 1-C) | – | 17.1 | > 20
CCCCCCOc1cc2ccccc2cc1C(=O)N[C@H]1C[C@@H](O)[C@@H](O)NC(=O)[C@@H]2[C@@H](O)[C@@H](C)CN2C(=O)[C@H]([C@@H](C)O)NC(=O)[C@H]([C@H](O)[C@@H](O)c2ccc(O)cc2)NC(=O)[C@@H]2C[C@@H](O)CN2C(=O)[C@H]([C@@H](C)O)NC1=O (X30-[Orn(4R-OH,5R-OH)]T[Hyp][hTyr(3S-OH,4S-OH)]T[Pro(3S-OH,4S-Me)]; lactam 1-C) | – | 19.4 | 20 (≈ 19 µM)
